Results as given in ChEMBL document CHEMBL3877298, “Discovery of benzimidazole derivatives as modulators of mitochondrial function: A potential treatment for Alzheimer's disease” (Eur J Med Chem, 2017).

Legend:
[1] = Drug excretion in Sprague-Dawley rat at 10 mg/kg, iv by LC-MS/MS analysis; type: ADME, organism-based; conditions: in vivo, read-out: Drug excretion
[2] = biological target: Translocator protein (Mus musculus) (UniProt P50637); assay: Inhibition of TSPO in mouse HT22 cells assessed as inhibition of amyloid beta (1 to 42)-induced toxicity at 5 uM after 24 hrs by MTT assay relative to control; type: cell-based; conditions: HT-22
Chain of Translocator protein (Mus musculus) (P50637 whole entry, looked up): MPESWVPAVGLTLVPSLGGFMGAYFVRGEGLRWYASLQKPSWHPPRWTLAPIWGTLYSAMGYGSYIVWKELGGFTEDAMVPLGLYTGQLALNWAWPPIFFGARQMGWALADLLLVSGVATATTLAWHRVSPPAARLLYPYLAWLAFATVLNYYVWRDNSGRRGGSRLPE
How it was run: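 HT22 cells at 5000 per well were treated with compound (5 µM), with or without Aβ1-42 (5 µM), for 24 h at 37 °C. MTT was added for 2 h, then solubilising solution (10% Triton X-100 in isopropanol with 0.1 M HCl) for 2 h more. Absorbance read at 560 nm; % inhibition normalised to vehicle, and viability taken from compound-only wells.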

[3] = biological target: Translocator protein (Mus musculus) (UniProt P50637); assay: Inhibition of TSPO in mouse HT22 cells assessed as protection against amyloid beta (1 to 42)-induced mitochondrial membrane potential loss by measuring recovery of ATP production at 5 uM preincubated for 10 mins followed by amyloid beta (1 to 42) addition measured after 7 hrs by luciferase reporter gene assay relative to control; type: cell-based; set-up: scale not given: the % may be the effect or the level left; conditions: HT-22
How it was run: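 HT22 cells at 7000 per well were given compound (5 µM) for 10 min at 37 °C, then Aβ1-42 (5 µM) or DMSO vehicle, and incubated 7 h. Cells were washed, lysed in 1% Triton X-100, and protein-equalised by BCA. ATP was measured by luciferin/luciferase luminescence and normalised to vehicle.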

[4] = Volume of distribution at steady state in Sprague-Dawley rat at 10 mg/kg, iv by LC-MS/MS analysis; type: ADME, organism-based; conditions: in vivo, read-out: Vdss
How it was run: (§1)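 Male SD rats, 8 weeks old, given 10 mg/kg intravenously (n = 4). Plasma mixed with carbamazepine internal standard in acetonitrile, vortexed, centrifuged at 10,000×g, and the supernatant analysed by LC-MS/MS. Parameters reported as mean ± SD.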

Translocator protein = Translocator protein (Homo sapiens, UniProt P30536); assay: Binding affinity to recombinant human TSPO by SPR assay
Chain of Translocator protein (P30536 whole entry): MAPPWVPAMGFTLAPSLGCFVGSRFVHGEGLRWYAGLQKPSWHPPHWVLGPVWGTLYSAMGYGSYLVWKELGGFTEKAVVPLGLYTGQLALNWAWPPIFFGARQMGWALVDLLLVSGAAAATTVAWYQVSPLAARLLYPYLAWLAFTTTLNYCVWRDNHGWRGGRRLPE
How it was run: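 Biacore T200 at 25 °C with recombinant human TSPO (18 kDa) amine-coupled to a CM5 chip in 10 mM sodium acetate pH 4.5, giving 4000–6000 RU. Compounds from 10 mM DMSO stocks were diluted in PBS-P; running buffer held 1.0% DMSO. Five concentrations, 0.01–5 µM, were injected at 50 µL/min (120 s contact, 300 s dissociation), with blanks and regeneration. KD reported.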

[5] = MRT in Sprague-Dawley rat at 10 mg/kg, iv by LC-MS/MS analysis; type: ADME, organism-based; conditions: in vivo; how it was run: as §1
CYP2C19 = CYP2C19 (Homo sapiens, UniProt P33261); assay: Inhibition of recombinant human CYP2C19 expressed in baculosomes coexpressing rabbit NADPH-P450 reudctase assessed as residual activity at 10 uM preincubated for 5 mins followed by substrate and NADP+ addition measured after 20 mins by fluorescence assay relative to control; type: ADME; conditions: read-out: Activity
Chain of CYP2C19 (P33261 whole entry): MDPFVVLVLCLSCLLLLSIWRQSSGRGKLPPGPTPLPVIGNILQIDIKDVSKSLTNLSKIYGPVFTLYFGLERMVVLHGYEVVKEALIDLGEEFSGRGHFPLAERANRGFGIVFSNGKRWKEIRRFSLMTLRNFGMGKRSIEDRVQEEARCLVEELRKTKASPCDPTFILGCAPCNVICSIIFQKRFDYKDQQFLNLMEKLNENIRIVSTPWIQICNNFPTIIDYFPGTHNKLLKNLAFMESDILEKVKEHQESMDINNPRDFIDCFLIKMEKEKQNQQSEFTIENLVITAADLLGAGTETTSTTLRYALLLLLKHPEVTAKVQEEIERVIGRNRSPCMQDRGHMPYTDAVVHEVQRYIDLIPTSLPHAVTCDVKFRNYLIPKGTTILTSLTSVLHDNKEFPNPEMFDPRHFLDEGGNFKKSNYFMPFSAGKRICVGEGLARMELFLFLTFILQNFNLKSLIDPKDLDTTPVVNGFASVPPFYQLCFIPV
How it was run: (§2)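 Vivid CYP450 kit: recombinant human CYP isozyme in Baculosomes with rabbit NADPH-P450 reductase, plus regeneration system (3.3 mM glucose-6-phosphate, 0.3 U/mL G6PDH in 100 mM potassium phosphate, pH 8.0). Mixture preincubated with sample for 5 min at 37 °C. Vivid substrate and 0.1 mM NADP+ were then added, and remaining activity read by fluorescence after 20 min.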

CYP2D6 = CYP2D6 (Homo sapiens, UniProt P10635); assay: Inhibition of recombinant human CYP2D6 expressed in baculosomes coexpressing rabbit NADPH-P450 reudctase assessed as residual activity at 10 uM preincubated for 5 mins followed by substrate and NADP+ addition measured after 20 mins by fluorescence assay relative to control; type: ADME; conditions: read-out: Activity; how it was run: as §2
Chain of CYP2D6 (P10635 whole entry): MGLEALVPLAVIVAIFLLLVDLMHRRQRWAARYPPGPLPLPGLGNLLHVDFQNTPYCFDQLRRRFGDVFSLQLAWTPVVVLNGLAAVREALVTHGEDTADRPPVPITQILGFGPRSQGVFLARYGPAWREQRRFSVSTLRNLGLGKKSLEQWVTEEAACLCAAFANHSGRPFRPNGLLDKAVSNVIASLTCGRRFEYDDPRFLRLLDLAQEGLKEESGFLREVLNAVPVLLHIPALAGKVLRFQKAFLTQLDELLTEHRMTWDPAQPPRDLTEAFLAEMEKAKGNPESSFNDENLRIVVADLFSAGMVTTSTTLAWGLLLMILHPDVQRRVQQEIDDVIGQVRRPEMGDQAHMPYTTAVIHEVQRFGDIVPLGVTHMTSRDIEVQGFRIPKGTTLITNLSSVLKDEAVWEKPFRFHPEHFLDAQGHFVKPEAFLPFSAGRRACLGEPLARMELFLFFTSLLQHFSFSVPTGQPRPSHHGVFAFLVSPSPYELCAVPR

[6] = Cytotoxicity against mouse HT22 cells assessed as cell viability at 5 uM after 24 hrs by MTT assay relative to control; type: toxicity, HT-22; conditions: read-out: Activity
How it was run: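 MTT was added for 2 h, then solubilising solution (10% Triton X-100 in isopropanol with 0.1 M HCl) for 2 h more. Absorbance read at 560 nm; % inhibition normalised to vehicle, and viability taken from compound-only wells.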

[7] = biological target: Voltage-gated inwardly rectifying potassium channel KCNH2 (Homo sapiens, UniProt Q12809); assay: Inhibition of human ERG expressed in CHOK1 cells by automated patch clamp method; type: cell-based, CHO-K1
Chain of Voltage-gated inwardly rectifying potassium channel KCNH2 (Q12809 whole entry): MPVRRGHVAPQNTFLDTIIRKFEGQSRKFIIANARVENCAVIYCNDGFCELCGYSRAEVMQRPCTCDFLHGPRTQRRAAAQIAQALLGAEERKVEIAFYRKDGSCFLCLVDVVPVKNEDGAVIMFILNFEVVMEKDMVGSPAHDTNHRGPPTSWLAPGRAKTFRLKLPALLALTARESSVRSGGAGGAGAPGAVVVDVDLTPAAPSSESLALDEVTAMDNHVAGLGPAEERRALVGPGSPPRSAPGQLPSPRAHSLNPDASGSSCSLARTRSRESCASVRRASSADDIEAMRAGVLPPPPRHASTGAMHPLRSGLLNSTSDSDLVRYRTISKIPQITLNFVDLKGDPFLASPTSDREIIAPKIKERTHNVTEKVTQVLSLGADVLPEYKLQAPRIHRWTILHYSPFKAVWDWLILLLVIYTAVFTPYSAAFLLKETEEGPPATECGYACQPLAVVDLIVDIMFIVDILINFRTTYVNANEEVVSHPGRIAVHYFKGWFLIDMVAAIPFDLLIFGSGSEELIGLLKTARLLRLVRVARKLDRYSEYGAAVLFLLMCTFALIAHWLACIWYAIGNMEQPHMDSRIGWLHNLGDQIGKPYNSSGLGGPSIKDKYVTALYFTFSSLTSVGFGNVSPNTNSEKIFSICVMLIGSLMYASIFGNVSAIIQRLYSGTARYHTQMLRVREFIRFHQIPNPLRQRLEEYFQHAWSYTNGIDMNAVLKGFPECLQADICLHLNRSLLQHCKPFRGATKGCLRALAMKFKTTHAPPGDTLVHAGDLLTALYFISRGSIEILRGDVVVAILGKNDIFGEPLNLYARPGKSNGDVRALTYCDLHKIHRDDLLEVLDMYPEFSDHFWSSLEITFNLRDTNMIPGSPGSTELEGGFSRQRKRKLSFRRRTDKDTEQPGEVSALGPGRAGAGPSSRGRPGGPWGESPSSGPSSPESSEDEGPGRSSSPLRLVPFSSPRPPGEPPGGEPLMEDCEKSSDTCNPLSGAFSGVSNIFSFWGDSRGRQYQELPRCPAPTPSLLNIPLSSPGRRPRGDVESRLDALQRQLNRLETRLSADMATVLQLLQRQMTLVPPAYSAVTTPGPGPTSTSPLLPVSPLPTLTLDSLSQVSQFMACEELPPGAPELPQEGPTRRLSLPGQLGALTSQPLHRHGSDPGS

[8] = AUClast in Sprague-Dawley rat at 10 mg/kg, iv by LC-MS/MS analysis; type: ADME, organism-based; set-up: dose 10 mg/kg, route intravenous, time 0 - last; conditions: in vivo; how it was run: as §1
[9] = Terminal half life in Sprague-Dawley rat at 10 mg/kg, iv by LC-MS/MS analysis; type: ADME, organism-based; conditions: in vivo, read-out: beta t1/2; how it was run: as §1
[10] = Oral bioavailability in Sprague-Dawley rat at 10 mg/kg by LC-MS/MS analysis; type: ADME, organism-based; conditions: in vivo
How it was run: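 Male SD rats, 8 weeks old, acclimatised at least 1 week; compound dissolved at 10 mg/2 mL in N-methyl-2-pyrrolidone/Tween80/water (1:2:7) by 5 min sonication, given 10 mg/kg by oral gavage at 2 mL/kg (n = 5). Heart-puncture blood drawn at 30 min and 3 h, plasma spun and stored at -70 °C. Samples mixed with carbamazepine internal standard in acetonitrile and assayed by LC-MS/MS.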

For `Cc1ccc(C(C)C)cc1NC(=O)Cn1c(Cc2c(Cl)cccc2Cl)nc2ccccc21`, the dose excreted [1] was 0.03%, the inhibition [2] was 30% and the Activity [3] was 95%. The Vd [4] was 6.21 L/kg, the Kd (Translocator protein) was 108 nM and the MRT [5] was 1.12 h. The activity at 20 min, 10 µM (CYP2C19) was 57.3%, the activity at 20 min, 10 µM (CYP2D6) was 140% and the viability at 24 h, 5 µM [6] was 88 to 109%. The IC50 [7] was over 100000 nM, the AUC(0-t) [8] was 1750 ng·h/mL and the half-life [9] was 2.62 h. For the same compound, the bioavailability [10] was 3.7%.
